# The sample as a whole holds a higher share of hits than the screen did.
# T cruzi HTS: blocks T. cruzi growth inside host cells | intracellular Trypanosoma cruzi in host cells, plate reader | activity score (inhibition), % at 5.01 µM | 4.9% of 22,000 active | AID 651903; in the data active means activity score above about 55%;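 further: parasites and compound incubated about four days before reading; 0% = median of neutral control wells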
# INS-1E ATP HTS: INS-1E beta cell protection from cytokine death; protection from cytokine-induced ATP loss, % at 10 µM; 0.1% of 20,000 active; INS-1E cytokine-induced death, ATP luminescence, 48 h; normalised: neutral wells 0, positive control 100;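 active means mean replicate protection from cytokine-induced ATP loss at least 50% and at least 75% of replicates each reaching 50%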
#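 Test system: INS-1E rat cells | Quantity: 8000 cells per well | Medium: Phenol-red-free RPMI with 5% fetal bovine serum | Reagent: Cytokine cocktail of IFN-γ, TNF-α and IL-1β | Doses: One compound concentration, pin transfer | Timing: 48 h co-treatment, 10 min post-lysis read | Technique: Luminescent ATP assay (CellTiter-Glo)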
# A1 apoptosis 2: compounds inhibiting A1, read as caspase activation | MEF A1-2A-BIM cells, caspase-Glo luminescence, 3 h; percent of clofoctol response, DMSO zero | caspase activation, % (concentration not given with the values) | 24,000 tested, under 10 active | AID 2465; in the data active means caspase activation above about 5.9%
#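 Material: mouse embryonic fibroblasts co-expressing A1 and BIM (A1-2A-BIM), primed for A1 dependence / Quantity: 2500 cells/well / Buffer or medium: RPMI-1640 growth medium with 10% FBS / Doses: 50 nL compound per well, pinned / Schedule: 3 h compound exposure at 37 °C / Signal: Caspase-Glo luminescence (DEVD substrate) / Measure: Caspase-3/7 activation, seen as rise in luminescence signal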
# The depositor's hits bear a star; x = no result given.
SMILES,T cruzi HTS,INS-1E ATP HTS,A1 apoptosis 2
C[C@@H]1CN([C@H](C)CO)C(=O)c2cccc(NC(=O)c3nc4ccccc4s3)c2O[C@@H]1CN(C)C(=O)Nc1ccc(C(F)(F)F)cc1,-26,-67,x
O=C(NO)c1ccc(C(=O)N/N=C/c2ccc(-n3ccnc3)cc2)cc1,0,0,0
COc1ccc(NC(=O)Nc2ccc3c(c2)CC(=O)N([C@H](C)CO)C[C@@H](C)[C@@H](CN(C)Cc2ccc(Oc4ccccc4)cc2)O3)cc1,72*,-22,x
CC(C)NC(=O)Nc1ccc2c(c1)CC(=O)N([C@@H](C)CO)C[C@@H](C)[C@@H](CN(C)Cc1ccc(-c3ccccc3)cc1)O2,32,-24,0
C[C@H]1CN([C@@H](C)CO)C(=O)Cc2cc(NC(=O)CCCCCC(=O)Nc3ccccc3N)ccc2O[C@H]1CN(C)Cc1ccccc1,x,x,-1
CCOc1cccc(/C=N/NC(=O)CCCCCCC(=O)OC)c1OCC,1,6,0
Cc1noc(C)c1S(=O)(=O)Nc1ccc2c(c1)C(=O)N([C@@H](C)CO)C[C@@H](C)[C@@H](CN(C)Cc1ccc(C(=O)Nc3ccccc3N)cc1)O2,54,-3,1
C[C@@H]1CN([C@H](C)CO)C(=O)c2cccc(NC(=O)c3ccncc3)c2O[C@@H]1CN(C)Cc1ccc(-c2ccccc2)cc1,67*,-21,-1
C[C@H](CO)N1C[C@H](C)[C@H](CN(C)C(=O)Nc2ccc(C(F)(F)F)cc2)Oc2ccc(NC(=O)Nc3ccc(C(F)(F)F)cc3)cc2C1=O,74*,-20,x
O=C(NCCCn1cc(C(=O)NO)nn1)Nc1ccccc1,x,x,1
O=C(N/N=C/c1ccccc1)c1ccccn1,-18,8,-8
Cc1ccc(S(=O)(=O)Nc2ccc3c(c2)C(=O)N([C@@H](C)CO)C[C@H](C)[C@@H](CN(C)S(=O)(=O)c2cn(C)cn2)O3)cc1,-7,x,x
O=C(N/N=C/c1cccc(B(O)O)c1)c1ccccc1O,-15,5,-3
C[C@@H]1CN([C@H](C)CO)C(=O)Cc2cc(NC(=O)Cc3cn(C)c4ccccc34)ccc2O[C@@H]1CN(C)CC1CCCCC1,21,1,0
CC(C)=CCC[C@H](C)C/C=N/NC(=O)c1cccc(C(=O)NO)c1,-8,3,2
COc1ccc(S(=O)(=O)Nc2ccc3c(c2)C(=O)N([C@H](C)CO)C[C@H](C)[C@H](CN(C)Cc2ccc(C(F)(F)F)cc2)OCCCC[C@@H](C)O3)cc1,65*,1,x
C[C@@H]1CCCCO[C@@H](CN(C)Cc2ccc(C(=O)Nc3ccccc3N)cc2)[C@@H](C)CN([C@H](C)CO)C(=O)c2cc(NS(=O)(=O)c3cccs3)ccc2O1,62*,-9,x
C[C@H]1CN([C@@H](C)CO)C(=O)Cc2cc(NC(=O)Nc3ccc(C(F)(F)F)cc3)ccc2O[C@H]1CN(C)Cc1ccncc1,68*,-1,2
C[C@H]1CN([C@@H](C)CO)C(=O)c2cccc(NC(=O)c3ccncc3)c2O[C@H]1CN(C)Cc1ccc(C(F)(F)F)cc1,84*,2,0
C[C@@H]1CN([C@H](C)CO)C(=O)c2cccc(NC(=O)Nc3ccc4c(c3)OCO4)c2O[C@@H]1CN(C)Cc1ccc(Oc2ccccc2)cc1,4,-9,x
CC(C)NC(=O)Nc1ccc2c(c1)CC(=O)N([C@H](C)CO)C[C@H](C)[C@H](CN(C)Cc1ccc(C(=O)Nc3ccccc3N)cc1)O2,68*,6,x
C[C@H]1CN([C@@H](C)CO)C(=O)Cc2cc(NC(=O)Nc3ccccc3)ccc2O[C@@H]1CN(C)Cc1ccc(C(=O)Nc2ccccc2N)cc1,x,x,-1
C[C@@H]1CN([C@@H](C)CO)C(=O)Cc2cc(NC(=O)Nc3ccccc3)ccc2O[C@H]1CN(C)Cc1ccc(Oc2ccccc2)cc1,x,x,1
C[C@H](CO)N1C[C@H](C)[C@H](CN(C)C(=O)Nc2ccc(F)cc2)Oc2ncc(-c3cccc(C(F)(F)F)c3)cc2C1=O,51,x,-1
C[C@@H]1CN([C@@H](C)CO)C(=O)Cc2cc(N(C)C)ccc2O[C@H]1CN(C)Cc1ccc(C(=O)Nc2ccccc2N)cc1,x,x,0
C[C@H](CO)N1C[C@H](C)[C@H](CN(C)C(=O)Nc2ccc(C(F)(F)F)cc2)OCCCC[C@H](C)Oc2ccc(NS(=O)(=O)c3ccc(F)cc3)cc2C1=O,x,x,-2
C[C@@H]1CN([C@H](C)CO)C(=O)c2cc(NC(=O)Cn3cnnn3)ccc2O[C@H]1CN(C)Cc1ccc(C(=O)Nc2ccccc2N)cc1,29,-12,-2
C[C@H]1CN([C@@H](C)CO)C(=O)Cc2cc(NC(=O)Cc3cn(C)c4ccccc34)ccc2O[C@H]1CN(C)Cc1ccc(-c2ccccc2)cc1,43,-38,-1
COc1ccc(COC[C@]23N=C4Sc5ccc([N+](=O)[O-])cc5C(=O)N4[C@H](c4ccccc4O2)[C@H]3CO)cc1,x,x,0

# Source: PubChem
